Measured values gathered from unrelated publications.
Compare with care: the assays were run in different laboratories.
Target: Serine/threonine-protein kinase D1 (PRKD1, Homo sapiens, UniProt Q15139)
One construct used (Q15139 1-912): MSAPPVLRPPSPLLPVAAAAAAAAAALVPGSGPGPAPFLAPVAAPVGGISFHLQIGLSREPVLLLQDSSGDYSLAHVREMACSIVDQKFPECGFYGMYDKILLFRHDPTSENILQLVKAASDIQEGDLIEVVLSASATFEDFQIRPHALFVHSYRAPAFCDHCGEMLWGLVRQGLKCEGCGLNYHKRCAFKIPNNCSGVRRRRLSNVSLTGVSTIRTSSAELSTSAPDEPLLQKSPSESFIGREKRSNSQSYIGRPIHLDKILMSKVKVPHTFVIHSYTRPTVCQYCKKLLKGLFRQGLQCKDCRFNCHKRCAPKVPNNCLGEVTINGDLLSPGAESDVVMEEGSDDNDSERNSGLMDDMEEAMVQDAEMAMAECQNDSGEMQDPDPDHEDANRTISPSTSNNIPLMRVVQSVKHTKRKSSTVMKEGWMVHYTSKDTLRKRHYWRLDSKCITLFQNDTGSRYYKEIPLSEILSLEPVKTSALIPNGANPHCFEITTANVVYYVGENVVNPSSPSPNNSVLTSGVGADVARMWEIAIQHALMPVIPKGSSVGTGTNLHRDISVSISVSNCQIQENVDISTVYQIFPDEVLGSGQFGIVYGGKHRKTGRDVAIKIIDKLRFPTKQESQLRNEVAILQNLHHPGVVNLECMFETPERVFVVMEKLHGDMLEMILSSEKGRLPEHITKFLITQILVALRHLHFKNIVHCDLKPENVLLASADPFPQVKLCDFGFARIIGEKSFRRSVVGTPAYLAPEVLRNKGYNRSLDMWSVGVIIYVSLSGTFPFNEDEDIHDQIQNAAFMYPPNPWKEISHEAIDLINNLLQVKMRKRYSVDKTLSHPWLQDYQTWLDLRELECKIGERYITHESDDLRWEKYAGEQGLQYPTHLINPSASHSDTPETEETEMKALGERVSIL

O=C(c1ccc(Nc2ncc(Cl)c(-c3cc4ccccc4s3)n2)cc1)N1CCC(N2CCCC2)CC1
remaining binding (binding; competition with immobilised ligand; 1 µM): 28%

C[C@@H]1CCN(c2nccc(-c3cnn4ncccc34)n2)C1
remaining binding (binding; 1 µM): 100%

O=C(NCCCN1CCOCC1)c1ccc(Nc2ncc(Cl)c(-c3ccc(Cl)s3)n2)cc1
remaining binding (binding; competition with immobilised ligand; 1 µM): 30%

CS(=O)(=O)N1CCCC(NC(=O)[C@H](CCC2CCCCC2)NC(=O)c2ccc(CNC(=O)c3cnc4ccccn34)cc2)C1 (some centres unmarked)
remaining binding (cell-free assay; competition with immobilised ligand; 0.1 µM): 93%

CNC(=O)[C@@H]1CC[C@@H](n2c(-c3ccc4cnccc4c3)nc3ccc(C(=O)NCc4cccc(C(N)=O)c4)cc32)C1
remaining binding (binding; competition with immobilised ligand; 1 µM): 100%

N[C@@H]1CCN(c2nccc(-c3cnn4ncccc34)n2)C1
remaining binding (binding; 1 µM): 99%

C[C@@]1(Cc2ccc(C#N)cc2)C(=O)N(c2cc(Cl)cc(Cl)c2)c2ncc(C(=O)NC3(c4nc(C5CCC5)no4)CC3)n21
remaining binding (cell-free assay; competition with immobilised ligand; 1 µM): 86%

Nc1ncc2c(n1)-c1c([nH]c3ccc(C#CC4CC4)cc13)CCCC2
remaining binding (binding; competition with immobilised ligand; 1 µM): 100%

CC1=C(C#N)C(c2ccc3c(c2)c(NC(=O)c2ccccc2C)nn3C)C(C#N)=C(C)N1
remaining binding (cell-free assay; competition with immobilised ligand; 1 µM): 92%

C=CC(=O)N1CCC(C(=O)NCC(=O)N2CCN(c3nc(-c4cnc(N)nc4C(F)F)nc(N4CCOCC4)n3)CC2)CC1
remaining binding (binding; competition with immobilised ligand; 1 µM): 90%

O=C(NCCCN1CCOCC1)c1ccc(Nc2nccc(-c3cc4ccccc4s3)n2)cc1
remaining binding (binding; competition with immobilised ligand; 1 µM): 47%

CN(CCCC(F)(F)F)c1nccc(-c2cnn3ncccc23)n1
remaining binding (binding; 1 µM): 95%

C[C@H](c1ccnc(Nc2nc3ccc(-c4cc(N(C)C)ncn4)cc3[nH]2)c1)N1CCN(C(=O)CC(F)(F)F)CC1
remaining binding (cell-free assay; competition with immobilised ligand; 0.1 µM): 100%

CN(C)c1nccc(-c2cnc3ncccn23)n1
remaining binding (binding; 1 µM): 61%

COc1cnc(Nc2cccc(S(N)(=O)=O)c2)nc1N1CCN(c2ccccc2)CC1
remaining binding (binding; competition with immobilised ligand; 1 µM): 100%

CN(c1nccc(-c2cnn3ncccc23)n1)C1CC1
remaining binding (binding; 1 µM): 100%

O=C1NC(c2ccccn2)Sc2ccccc21 (centres unmarked)
remaining binding (cell-free assay; competition with immobilised ligand; 1 µM): 100%

O=C(NCC1CCOCC1)c1n[nH]cc1NC(=O)c1c(F)cccc1F
remaining binding (binding; competition with immobilised ligand; 1 µM): 100%

CN(C)c1nccc(-c2cnn3ncccc23)n1
remaining binding (binding; 1 µM): 57%

COCCOc1nc(-c2ccc(Cl)nc2)nc2c1CN(C(=O)c1ncn3ccccc13)CC2
remaining binding (cell-free assay; competition with immobilised ligand; 0.1 µM): 90%
